TRPC4 PAM – allosteric potentiators of mouse TRPC4 channel. Q9QUQ5. HEK293 TRPC4beta/mu-opioid, DAMGO EC20, Fluo-4 Ca2+ flux; active compounds read high. B-score at 10 µM. hit rate 0.42% among 310,000;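 active means B-score of calcium response area above 5 SD of library B-scores, with initial fluorescence ratio within 5 SD of library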
Target sequence (Q9QUQ5 whole entry, looked up): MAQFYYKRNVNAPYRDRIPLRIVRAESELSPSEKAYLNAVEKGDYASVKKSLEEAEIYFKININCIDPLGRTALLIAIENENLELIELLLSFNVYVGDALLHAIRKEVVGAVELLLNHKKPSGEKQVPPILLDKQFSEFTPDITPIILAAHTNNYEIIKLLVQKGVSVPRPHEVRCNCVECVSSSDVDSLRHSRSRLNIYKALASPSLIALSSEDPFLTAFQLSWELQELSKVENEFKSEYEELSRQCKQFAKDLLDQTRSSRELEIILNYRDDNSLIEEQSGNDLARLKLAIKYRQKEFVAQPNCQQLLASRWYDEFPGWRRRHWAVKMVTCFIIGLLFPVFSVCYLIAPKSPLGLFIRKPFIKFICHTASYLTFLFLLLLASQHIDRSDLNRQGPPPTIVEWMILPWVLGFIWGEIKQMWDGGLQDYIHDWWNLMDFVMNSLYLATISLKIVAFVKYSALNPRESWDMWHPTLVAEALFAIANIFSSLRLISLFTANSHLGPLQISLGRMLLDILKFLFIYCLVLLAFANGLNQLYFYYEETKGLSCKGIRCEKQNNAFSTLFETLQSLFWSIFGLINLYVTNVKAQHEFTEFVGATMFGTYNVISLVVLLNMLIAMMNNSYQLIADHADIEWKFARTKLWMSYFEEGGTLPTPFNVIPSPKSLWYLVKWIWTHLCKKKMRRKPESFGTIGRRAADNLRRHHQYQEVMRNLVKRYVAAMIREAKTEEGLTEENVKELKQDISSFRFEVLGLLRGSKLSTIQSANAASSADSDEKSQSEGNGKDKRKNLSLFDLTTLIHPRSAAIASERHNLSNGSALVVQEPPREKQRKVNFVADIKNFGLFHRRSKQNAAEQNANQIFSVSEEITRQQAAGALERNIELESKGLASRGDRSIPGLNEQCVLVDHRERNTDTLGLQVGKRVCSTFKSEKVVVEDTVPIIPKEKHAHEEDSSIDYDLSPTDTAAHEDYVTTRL
TRPC6 activator – activates the mouse TRPC6 cation channel. HEK293-TRPC6 membrane potential dye fluorescence; active compounds read high. B-score at 10 µM. hit rate 0.13% among 310,000. AID 2550. Q61143;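 active means B-score of the integrated fluorescence ratio above library mean plus 3 SD, and starting fluorescence ratio within library mean plus 5 SD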;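 further: higher score means more depolarization so channel activation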
TRPC6 inh – mouse TRPC6 channel inhibition | hit rate 1.1% among 310,000 | Q61143 | HEK293-TRPC6, membrane potential dye, ACh-evoked depolarization; active compounds read low | B-score at 10 µM;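 active means B-score under library mean minus 3 SD, initial fluorescence not abnormally high, positive integrated signal ratio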;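 further: B-score derived from integrated fluorescence ratio over the kinetic read; more negative B-score means stronger inhibition of depolarization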
TRPC4 act – activators of mouse TRPC4 channel | Q9QUQ5 | HEK293 TRPC4beta/mu-opioid, Fluo4 calcium fluorescence; active compounds read high | B-score at 10 µM | hit rate 0.49% among 310,000 | AID 2237;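 active means B-score above 5 SD of library B-scores, and initial fluorescence ratio not above library mean plus 5 SD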;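 further: positive B-score marks a calcium rise read as TRPC4 activation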
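Technique: kinetic Fluo4 calcium fluorescence; Test system: TRPC4beta and mu-opioid receptor HEK293 stable cells; Measure: B-scored integrated calcium fluorescence ratio; Benchmarks: low control buffer alone, high control maximal DAMGO; Schedule: 45 min room-temperature Fluo4 loading, 110 s read.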
TRPC4 block – TRPC4 (mouse) channel inhibition; B-score at 10 µM; hit rate 0.39% among 300,000; AID 2247; HEK293 TRPC4beta/mu-opioid, DAMGO-evoked Fluo4 calcium flux; active compounds read low;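 active means B-score over 3 SD under the library average, no early fluorescence shift, positive overall ratio signal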
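Assay system: TRPC4beta/mu-opioid receptor HEK293 cell line; compound dosing: single concentration per test compound; detection: Fluo4 Ca2+ flux fluorescence; evaluation: per-well B score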
Numbers stand for hits. Rows were chosen to be rich in hits. Some 2.3% of all compounds tested hit in one or more screens of this group.

What do the screens show for `CCOC(=O)c1c(CSc2ccsc2)n(C)c2cc(Br)c(O)c(CN(C)C)c12`?
TRPC4 PAM: inactive; TRPC6 activator: inactive; TRPC6 inh: inactive; TRPC4 act: inactive; TRPC4 block: inactive

How did CCN1CCN(c2ccc(S(=O)(=O)N3CCCCC3)cc2NC(=O)c2cccc(Cl)c2)CC1 do in these assays?
TRPC4 PAM: 18; TRPC6 activator: inactive; TRPC6 inh: inactive; TRPC4 act: 45; TRPC4 block: inactive

How did c1cnc(N2CCN(c3cnccn3)CC2)nc1 do in these assays?
TRPC4 PAM: 28; TRPC6 activator: inactive; TRPC6 inh: inactive; TRPC4 act: inactive; TRPC4 block: inactive

What do the screens show for `CC(=O)N(/N=C/c1ccc(C)cc1)c1nc(CCl)cs1`?
TRPC4 PAM: inactive; TRPC6 activator: inactive; TRPC6 inh: inactive; TRPC4 act: inactive; TRPC4 block: inactive

How did N#Cc1ccc(C(=O)NC23CC4CC(CC(C4)C2)C3)cc1 do in these assays?
TRPC4 PAM: inactive; TRPC6 activator: inactive; TRPC6 inh: inactive; TRPC4 act: inactive; TRPC4 block: inactive

What do the screens show for `C=CCn1c(CCNC(=O)c2ccco2)nc2ccccc21`?
TRPC4 PAM: inactive; TRPC6 activator: inactive; TRPC6 inh: inactive; TRPC4 act: 168; TRPC4 block: inactive

How did CC(=O)C1=C(O)C(=O)N(Cc2ccccc2)C1c1ccc([N+](=O)[O-])cc1 (stereo not drawn) do in these assays?
TRPC4 PAM: inactive; TRPC6 activator: inactive; TRPC6 inh: inactive; TRPC4 act: inactive; TRPC4 block: -6

How did CN(Cc1cccc(F)c1)C(=O)CNS(=O)(=O)c1ccc2ccccc2c1 do in these assays?
TRPC4 PAM: inactive; TRPC6 activator: inactive; TRPC6 inh: inactive; TRPC4 act: inactive; TRPC4 block: inactive

Results for CCN(CC(=O)Nc1ccccc1C(F)(F)F)C(=O)c1ccc(=O)n(Cc2ccccc2)n1 ?
TRPC4 PAM: inactive; TRPC6 activator: inactive; TRPC6 inh: inactive; TRPC4 act: inactive; TRPC4 block: inactive

Results for CCCCCCSc1ccc([C@H]2N[C@@](C)(C(=O)OC)[C@H]3C(=O)N(CC)C(=O)[C@@H]23)cc1 ?
TRPC4 PAM: inactive; TRPC6 activator: inactive; TRPC6 inh: inactive; TRPC4 act: inactive; TRPC4 block: inactive

Results for COc1ccccc1/C=C/CN1CCC(n2nccc2NC(=O)CCc2ccccc2)CC1 ?
TRPC4 PAM: inactive; TRPC6 activator: inactive; TRPC6 inh: inactive; TRPC4 act: inactive; TRPC4 block: inactive

What do the screens show for `COc1cccc(CNCc2ccccn2)c1OC`?
TRPC4 PAM: inactive; TRPC6 activator: inactive; TRPC6 inh: inactive; TRPC4 act: 63; TRPC4 block: -6

How did C=CCNC(=O)CN1C(=O)c2cccc3cccc1c23 do in these assays?
TRPC4 PAM: inactive; TRPC6 activator: inactive; TRPC6 inh: inactive; TRPC4 act: inactive; TRPC4 block: inactive

What do the screens show for `O=C(C1CCN(S(=O)(=O)c2cnc[nH]2)CC1)N(CCc1ccccc1)Cc1ccccc1`?
TRPC4 PAM: inactive; TRPC6 activator: inactive; TRPC6 inh: inactive; TRPC4 act: inactive; TRPC4 block: inactive

Results for CCN(C(=O)CSc1ncnc2sc(C)c(C)c12)C1CCS(=O)(=O)C1 (stereo not drawn) ?
TRPC4 PAM: inactive; TRPC6 activator: inactive; TRPC6 inh: inactive; TRPC4 act: inactive; TRPC4 block: inactive

Results for N=C(N)SCc1ccccn1 ?
TRPC4 PAM: 38; TRPC6 activator: inactive; TRPC6 inh: inactive; TRPC4 act: inactive; TRPC4 block: inactive

What do the screens show for `Cn1c(=N)n(CC(=O)c2ccc(Br)cc2)c2ccccc21`?
TRPC4 PAM: inactive; TRPC6 activator: inactive; TRPC6 inh: inactive; TRPC4 act: inactive; TRPC4 block: inactive

What do the screens show for `COc1ccc(-n2nc(C(=O)NCC(=O)Nc3ccc(F)cc3)c3ccccc3c2=O)cc1`?
TRPC4 PAM: inactive; TRPC6 activator: inactive; TRPC6 inh: inactive; TRPC4 act: inactive; TRPC4 block: inactive

How did CCCN(CCC)CCCNC(=O)c1cc2c(-c3ccc(OC)c(OC)c3)nn(C)c2s1 do in these assays?
TRPC4 PAM: inactive; TRPC6 activator: inactive; TRPC6 inh: inactive; TRPC4 act: 114; TRPC4 block: inactive

What do the screens show for `COc1cc(OC)c(NC(=O)CCCNC(=O)Cn2cnc3sc(C)c(C)c3c2=O)cc1Cl`?
TRPC4 PAM: inactive; TRPC6 activator: inactive; TRPC6 inh: inactive; TRPC4 act: inactive; TRPC4 block: inactive

What do the screens show for `Oc1ccc(-c2[nH]ncc2-c2cnn(-c3ccccc3)c2)c(O)c1`?
TRPC4 PAM: inactive; TRPC6 activator: inactive; TRPC6 inh: inactive; TRPC4 act: inactive; TRPC4 block: -5

Results for COc1ccc(/C=N/Nc2nc(N3CCCC3)nc(N3CCCC3)n2)cc1 ?
TRPC4 PAM: inactive; TRPC6 activator: inactive; TRPC6 inh: inactive; TRPC4 act: inactive; TRPC4 block: inactive

What do the screens show for `COc1cc(CNc2ccc(S(N)(=O)=O)cc2)ccc1OCC(=O)NC1CCCCC1`?
TRPC4 PAM: inactive; TRPC6 activator: inactive; TRPC6 inh: inactive; TRPC4 act: inactive; TRPC4 block: inactive

How did Cc1ccc(NC(=S)N2CCC(c3ccccc3)C2)c(Cl)c1 (stereo not drawn) do in these assays?
TRPC4 PAM: inactive; TRPC6 activator: inactive; TRPC6 inh: inactive; TRPC4 act: inactive; TRPC4 block: inactive

What do the screens show for `CC1CC(C)CN(S(=O)(=O)c2ccc(C(=O)N(c3ccccn3)C3CCCCC3)cc2)C1` (stereo not drawn)?
TRPC4 PAM: inactive; TRPC6 activator: inactive; TRPC6 inh: inactive; TRPC4 act: inactive; TRPC4 block: -6

What do the screens show for `CCn1c(SCC(=O)c2cc(C)n(CC3CCCO3)c2C)nc2ccccc21` (stereo not drawn)?
TRPC4 PAM: inactive; TRPC6 activator: inactive; TRPC6 inh: inactive; TRPC4 act: 200; TRPC4 block: -7

How did Cc1cc2oc(=O)cc(CN3CCN(Cc4ccccc4)CC3)c2cc1O do in these assays?
TRPC4 PAM: inactive; TRPC6 activator: inactive; TRPC6 inh: inactive; TRPC4 act: 79; TRPC4 block: inactive

Results for Cc1noc(C)c1COC(=O)c1ccccc1NC(=O)c1ccco1 ?
TRPC4 PAM: inactive; TRPC6 activator: inactive; TRPC6 inh: inactive; TRPC4 act: inactive; TRPC4 block: inactive

What do the screens show for `CCc1nn(CC(=O)NCCC2=CCCCC2)c(=O)c2cc3cc(F)ccc3n12`?
TRPC4 PAM: inactive; TRPC6 activator: inactive; TRPC6 inh: inactive; TRPC4 act: inactive; TRPC4 block: inactive

How did O=C1CN(C(=O)COC(=O)C2CCN(S(=O)(=O)c3ccccc3C(F)(F)F)CC2)c2ccccc2N1 do in these assays?
TRPC4 PAM: 11; TRPC6 activator: inactive; TRPC6 inh: inactive; TRPC4 act: inactive; TRPC4 block: inactive

What do the screens show for `CCOc1ccc(NC(=O)c2c(NC(=O)CNCCN3CCOCC3)sc3c2CCC3)cc1`?
TRPC4 PAM: inactive; TRPC6 activator: inactive; TRPC6 inh: -5.7; TRPC4 act: inactive; TRPC4 block: inactive

Results for O=C(CSc1nnc2ccccn12)Nc1ccc(S(=O)(=O)N2CCOCC2)cc1 ?
TRPC4 PAM: inactive; TRPC6 activator: inactive; TRPC6 inh: inactive; TRPC4 act: inactive; TRPC4 block: inactive

Results for CC(Oc1ccc(Cl)cc1)C(=O)NNC(=S)NC(=O)c1ccco1 (stereo not drawn) ?
TRPC4 PAM: inactive; TRPC6 activator: inactive; TRPC6 inh: inactive; TRPC4 act: 183; TRPC4 block: inactive

Screens deposited in PubChem by Johns Hopkins Ion Channel Center.
